The nature of series [1]: Aqueous solubility of the compound at pH 7.4. It is filed as physicochemical. Particulars: buffer.
Series [2] is described as follows: Half life in human liver microsomes after 30 mins. It is filed as ADME, Microsome. In a few lines:
(§1)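 Drug incubated with liver microsomes of the stated species (rat, nude mouse, human) for 30 min; half-life of drug determined.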

The nature of series [3]: Half life in nude mouse liver microsomes after 30 mins. It is filed as ADME, Microsome. In short, it runs like this:
as §1

A short description of series [4]: Half life in rat liver microsomes after 30 mins. Format: ADME, Microsome. In a few lines: as §1
Another series concerns MDA-MB-361. The experiment in a line: cells. Particulars: Homo sapiens, MDA-MB-361, 72 h.
The next series concerns PC-3. The experiment in a line: cells. Particulars: Homo sapiens, PC-3, 72 h.
The target in series [5] is Phosphatidylinositol 4,5-bisphosphate 3-kinase catalytic subunit alpha isoform (Homo sapiens, UniProt P42336). The experiment in a line: Inhibition of human PI3Kalpha expressed in SF9 insect cells after 2 hrs by fluorescence polarization assay.
For series [6], the species on record is Mus musculus. Particulars: MDA-MB-361, 25 mg/kg.
For series [7], the species on record is Mus musculus. Particulars: MDA-MB-361, 25 mg/kg. This is another data set of the same source.
For series [8], the species on record is Mus musculus. Particulars: MDA-MB-361, 25 mg/kg. This is another data set of the same source.
The species named for series [9] is Mus musculus. Particulars: MDA-MB-361, 25 mg/kg. This is another data set of the same source.
For series [10], the species on record is Mus musculus. Particulars: MDA-MB-361, 25 mg/kg. The source holds these as a separate data set.
Series [11] addresses Serine/threonine-protein kinase mTOR (Homo sapiens, UniProt P42345). The experiment in a line: Inhibition of mTOR.
Series [12] deals with Mus musculus. The series is described as follows: In vivo inhibition of PI3K/mTOR in human MDA-MB-361 cells xenografted nude mouse assessed as induction of cleaved poly-adenosine-diphosphate-ribose polymerase at 50 mg/kg, iv after 8 hrs by immunoblotting. It is filed as functional, organism-based. Further details: dose 50 mg/kg.
For series [13], the species on record is Mus musculus. Particulars: MDA-MB-361, 10 mg/kg.
The species named for series [14] is Mus musculus. Particulars: MDA-MB-361, 10 mg/kg. The source holds these as a separate data set.
Series [15] is filed under the species Mus musculus. Particulars: MDA-MB-361, 10 mg/kg. This is another data set of the same source.
The species named for series [16] is Mus musculus. Particulars: MDA-MB-361, 10 mg/kg. This is another data set of the same source.
Series [17] is filed under the species Mus musculus. Particulars: MDA-MB-361, 10 mg/kg. This is another data set of the same source.

Structures are written as SMILES. Values after ≈ are worked out from the molar mass of the structure shown. Active and inactive are the calls of the source. No cut-off for these calls is given here. Where only a bound is given, the exact number is not on record here.

Sequence of Phosphatidylinositol 4,5-bisphosphate 3-kinase catalytic subunit alpha isoform (P42336 whole entry, canonical isoform): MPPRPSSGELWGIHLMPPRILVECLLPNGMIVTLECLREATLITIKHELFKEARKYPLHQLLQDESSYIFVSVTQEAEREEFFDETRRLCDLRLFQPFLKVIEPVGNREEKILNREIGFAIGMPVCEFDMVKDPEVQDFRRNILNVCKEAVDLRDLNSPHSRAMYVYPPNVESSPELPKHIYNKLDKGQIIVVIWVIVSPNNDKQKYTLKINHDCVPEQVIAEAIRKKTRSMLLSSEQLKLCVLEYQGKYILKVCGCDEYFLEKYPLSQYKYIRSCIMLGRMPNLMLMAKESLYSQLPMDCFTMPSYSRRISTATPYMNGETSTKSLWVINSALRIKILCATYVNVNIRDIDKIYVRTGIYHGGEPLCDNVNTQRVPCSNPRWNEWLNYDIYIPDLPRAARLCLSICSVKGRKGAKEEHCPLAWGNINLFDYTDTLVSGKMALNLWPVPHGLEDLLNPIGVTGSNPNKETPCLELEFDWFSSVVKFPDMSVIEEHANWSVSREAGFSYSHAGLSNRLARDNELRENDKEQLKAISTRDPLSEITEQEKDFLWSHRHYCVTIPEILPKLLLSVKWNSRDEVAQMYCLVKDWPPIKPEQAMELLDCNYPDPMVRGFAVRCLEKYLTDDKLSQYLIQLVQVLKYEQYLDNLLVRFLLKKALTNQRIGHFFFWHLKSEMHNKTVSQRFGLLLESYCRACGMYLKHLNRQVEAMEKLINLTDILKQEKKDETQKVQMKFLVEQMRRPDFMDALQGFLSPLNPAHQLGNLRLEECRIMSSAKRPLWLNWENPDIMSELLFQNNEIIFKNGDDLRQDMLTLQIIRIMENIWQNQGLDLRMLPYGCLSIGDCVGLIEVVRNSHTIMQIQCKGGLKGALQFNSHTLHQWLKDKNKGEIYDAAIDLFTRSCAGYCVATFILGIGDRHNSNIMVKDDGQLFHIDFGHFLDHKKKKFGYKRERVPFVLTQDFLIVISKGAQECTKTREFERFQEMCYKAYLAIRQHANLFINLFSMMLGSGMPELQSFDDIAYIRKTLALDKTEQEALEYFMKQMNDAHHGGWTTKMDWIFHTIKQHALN

In [1], `COc1nc(-c2ccc(NC(=O)Nc3ccc(C(=O)NCCN(C)C)cc3)cc2)nc(N2CCOCC2)n1` came in with a solubility of more than 100 µg/mL. Moreover, the half-life in series [2], in series [3] and in series [4] was more than 30 min each time. Moreover, the half-inhibitory concentration (IC50) in the series on MDA-MB-361 was less than 0.031 µM; in the series on PC-3, 0.071 µM.
The compound `CNCCN(C)C(=O)c1ccc(NC(=O)Nc2ccc(-c3nc(OC)nc(N4CCOCC4)n3)cc2)cc1` showed a solubility in series [1] of more than 100 µg/mL. The half-life in series [2], in series [3] and in series [4] was more than 30 min in each case. Also, the IC50 in the series on MDA-MB-361 came out at 0.11 µM; in the series with PC-3, 0.374 µM.
For `COc1nc(-c2ccc(NC(=O)Nc3ccc(C(=O)NCCN4CCCCC4)cc3)cc2)nc(N2CCOCC2)n1`, the solubility in series [1] was more than 100 µg/mL. Further, the half-life in [2], in [3] and in [4] was more than 30 min in each case. Besides, the IC50 is less than 0.031 µM in the series with MDA-MB-361 and 0.069 µM in the series with PC-3.
For `COc1nc(-c2ccc(NC(=O)Nc3ccc(C(=O)N4CCN(C)CC4)cc3)cc2)nc(N2CCOCC2)n1`, the results for the half-maximal inhibitory concentration (IC50) (in [5]; with MDA-MB-361; in the series with PC-3) were 0.0012 µM, 0.035 µM and 0.091 µM, respectively. The same compound gave a solubility in [1] of 3 µg/mL (≈ 5.63 µM). Also, the half-life in [2] was more than 30 min; in series [3], more than 30 min; in [4], 16 min.
Compound `CN(C)CCN(C)C(=O)c1ccc(NC(=O)Nc2ccc(-c3nc(O[C@H]4CCOC4)nc(N4CCOCC4)n3)cc2)cc1` showed a solubility in series [1] of more than 100 µg/mL. For the same compound, the half-life in [2] is more than 30 min; in series [3] it was more than 30 min; in series [4] it was 27 min. The inhibition result in the series listed under Mus musculus [6], in the series listed under Mus musculus [7], in the series listed under Mus musculus [8], in the series filed under Mus musculus [9] and in the series listed under Mus musculus [10] was “Active” each time.
Take `COc1nc(-c2ccc(NC(=O)Nc3ccc(C(=O)N4CCNC(C)(C)C4)cc3)cc2)nc(N2CCOCC2)n1`: the IC50 in series [5] was 0.0014 µM; in [11] it was 0.0185 µM; in the series on MDA-MB-361, 0.03 µM; in the series on PC-3, 0.111 µM. The solubility in series [1] amounted to 61 µg/mL (≈ 112 µM). Also, the figures for the half-life in [2], in [3] and in series [4] were more than 30 min, more than 30 min and 29 min, respectively.
In the case of `CN(C)C1CCN(C(=O)c2ccc(NC(=O)Nc3ccc(-c4nc(O[C@H]5CCOC5)nc(N5CCOCC5)n4)cc3)cc2)CC1`, the results for the half-life in series [2] and in series [3] were 18 min and more than 30 min, respectively.
Consider `CN1C2CCC1CC(Oc1nc(-c3ccc(NC(=O)Nc4ccc(C(N)=O)cc4)cc3)nc(N3CCOCC3)n1)C2` (stereo not drawn), for which, in [1], the solubility was determined as 62 µg/mL (≈ 111 µM). Further, in series [4], the half-life was determined as 4 min.
Take `CN1CCN(C(=O)c2ccc(NC(=O)Nc3ccc(-c4nc(N5CCOCC5)[nH]c(=O)n4)cc3)cc2)CC1`: in [4], the half-life is more than 30 min. For the same compound, the IC50 in the series on MDA-MB-361 and with PC-3 was more than 1 µM each time.
Turning to `O=C(Nc1ccc(C(=O)NCCN2CCCC2)cc1)Nc1ccc(-c2nc(O[C@H]3CCOC3)nc(N3CCOCC3)n2)cc1`, the IC50 was determined as 0.0003 µM in series [11], 0.008 µM in the series with MDA-MB-361 and 0.027 µM with PC-3. In addition, the solubility in [1] was determined as 23 µg/mL (≈ 38.2 µM). The half-life in series [2] is more than 30 min; in [3] it was more than 30 min; in [4], 28 min.
Consider `CC(C)Oc1nc(-c2ccc(NC(=O)Nc3ccc(C(=O)NCCN(C)C)cc3)cc2)nc(N2CCOCC2)n1`, for which the values for the IC50 (in series [11]; in the series on MDA-MB-361; in the series with PC-3) were 0.0004 µM, 0.011 µM and 0.041 µM, respectively. In [1], the solubility stood at 3 µg/mL (≈ 5.47 µM). Also, the half-life in [2], in [3] and in [4] was more than 30 min each time.
As to `CC(C)Oc1nc(-c2ccc(NC(=O)Nc3ccc(C(=O)N4CCN(C)CC4)cc3)cc2)nc(N2CCOCC2)n1`, the half-life was more than 30 min in series [2], more than 30 min in series [3] and 17 min in [4].
As for `O=C(Nc1ccc(C(=O)NCCN2CCCCC2)cc1)Nc1ccc(-c2nc(O[C@H]3CCOC3)nc(N3CCOCC3)n2)cc1`, the IC50 in series [11] was 0.0004 µM; with MDA-MB-361, 0.005 µM; in the series on PC-3, 0.018 µM. The concentration in solution in series [1] (solubility) was 1 µg/mL (≈ 1.62 µM). The figures for the half-life in series [2], in series [3] and in series [4] were more than 30 min, more than 30 min and 27 min, respectively.
With `CCn1nnc2c(N3CCOCC3)nc(-c3ccc(NC(=O)Nc4ccc(C(=O)N5CCN(C)CC5)cc4)cc3)nc21`, the results for the IC50 (in series [11]; in the series on MDA-MB-361) were 0.002 µM and 0.008 µM, respectively. Also, the half-life in series [2] and in [3] was more than 30 min in each case. In addition, the inhibition result with Mus musculus [12] was “Active”.
As to `CN1CCN(C(=O)c2ccc(NC(=O)Nc3ccc(-c4nc(O[C@H]5CCOC5)nc(N5CCOCC5)n4)cc3)cc2)CC1`, the solubility in series [1] worked out at 1 µg/mL (≈ 1.7 µM). Moreover, the half-life is 15 min in series [2], more than 30 min in [3] and 20 min in series [4].
For `CC(C)Oc1nc(-c2ccc(NC(=O)Nc3ccc(C(=O)N(C)CCN(C)C)cc3)cc2)nc(N2CCOCC2)n1` the same measures were 15 µg/mL (≈ 26.7 µM), more than 30 min, 23 min and more than 30 min.
In [1], `CN(C)C1CCN(C(=O)c2ccc(NC(=O)Nc3ccc(-c4nc(N5CCOCC5)nc(N5CCOCC5)n4)cc3)cc2)CC1` [GEDATOLISIB] gave a solubility of 15 µg/mL (≈ 24.4 µM). In addition, the half-life in [2], in [3] and in [4] was more than 30 min in each case. Moreover, the inhibition result in the series listed under Mus musculus [6], in the series listed under Mus musculus [7], in the series listed under Mus musculus [8], in the series listed under Mus musculus [9], in the series filed under Mus musculus [10] and in the series listed under Mus musculus [13] was “Active” throughout. Moreover, the inhibition entry in the series listed under Mus musculus [14], in the series listed under Mus musculus [15], in the series filed under Mus musculus [16] and in the series filed under Mus musculus [17] was “Active” in each case.
With `COc1nc(-c2ccc(NC(=O)Nc3ccc(C(=O)N(C)CCN(C)C)cc3)cc2)nc(N2CCOCC2)n1`, the solubility in [1] was more than 100 µg/mL. Moreover, the half-life in series [2] was more than 30 min; in [3], more than 30 min; in series [4] it was 15 min. The results for the IC50 in the series with MDA-MB-361 and in the series on PC-3 were 0.015 µM and 0.034 µM, respectively.
Compound `CN1CCN(C(=O)c2ccc(NC(=O)Nc3ccc(-c4nc(OC5COC5)nc(N5CCOCC5)n4)cc3)cc2)CC1` had a solubility in series [1] of 4 µg/mL (≈ 6.96 µM). In [4], this compound registered a half-life of more than 30 min.

The record behind these values is ChEMBL document CHEMBL1806467 (Bioorg Med Chem Lett, 2011).
